Measured values from ChEMBL document CHEMBL1154186, “Synthesis, kinase inhibitory potencies, and in vitro antiproliferative evaluation of new Pim kinase inhibitors” (J Med Chem, 2009).

Legend:
[1] = target: T1, Serine/threonine-protein kinase BRSK2 (Homo sapiens) (UniProt Q8IWQ3); experiment: Inhibition of BRSK2 assessed as residual enzyme activity at 10 uM relative to untreated control
T1 sequence (whole entry): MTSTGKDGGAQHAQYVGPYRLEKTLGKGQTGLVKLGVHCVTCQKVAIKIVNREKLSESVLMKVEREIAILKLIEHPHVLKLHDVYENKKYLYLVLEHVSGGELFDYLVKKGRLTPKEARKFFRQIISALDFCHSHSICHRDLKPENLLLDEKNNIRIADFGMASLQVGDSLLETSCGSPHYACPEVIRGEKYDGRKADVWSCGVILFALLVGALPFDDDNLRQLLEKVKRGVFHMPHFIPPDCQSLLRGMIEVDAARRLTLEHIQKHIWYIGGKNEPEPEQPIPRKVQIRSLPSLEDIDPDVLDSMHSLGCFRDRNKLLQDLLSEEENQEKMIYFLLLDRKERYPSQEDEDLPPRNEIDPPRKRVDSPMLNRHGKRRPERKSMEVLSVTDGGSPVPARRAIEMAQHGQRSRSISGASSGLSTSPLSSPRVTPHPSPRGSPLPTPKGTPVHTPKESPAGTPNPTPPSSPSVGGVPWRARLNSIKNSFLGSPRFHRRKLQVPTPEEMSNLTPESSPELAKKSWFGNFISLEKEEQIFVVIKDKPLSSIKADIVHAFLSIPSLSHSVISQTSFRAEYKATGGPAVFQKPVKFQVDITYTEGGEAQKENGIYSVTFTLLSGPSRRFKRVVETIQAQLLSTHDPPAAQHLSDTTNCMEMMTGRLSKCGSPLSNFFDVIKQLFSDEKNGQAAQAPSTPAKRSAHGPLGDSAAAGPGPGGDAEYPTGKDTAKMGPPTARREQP
In short: (§1)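 Assayed with [γ-33P]ATP at 50 µM and 10 mM Mg acetate in 50 mM Tris/HCl pH 7.5, 0.1 mM EGTA, 0.1% 2-mercaptoethanol, 30 min, 21 °C. Phosphoric acid stop, P81 filter capture. ERK2 and Lck are mouse; AMPK is rat. 10 µM compound; % activity remaining relative to control without inhibitor, duplicates.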

[2] = target: Protein kinase C alpha type (Homo sapiens) (UniProt P17252); experiment: Inhibition of PKCalpha assessed as residual enzyme activity at 10 uM relative to untreated control
In short: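 Histone H1 (0.1 mg/mL) as substrate, 20 µM [γ-33P]ATP, 10 mM Mg acetate. Run 30 min at 21 °C with 10 µM compound. Radiolabel captured on P81 filters. Expressed as % of uninhibited control, duplicates.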

[3] = target: MAP kinase-activated protein kinase 3 (Homo sapiens) (UniProt Q16644); experiment: Inhibition of MAPKAPK3 assessed as residual enzyme activity at 10 uM relative to untreated control
MAP kinase-activated protein kinase 3 (Homo sapiens), sequence (Q16644 whole entry, looked up): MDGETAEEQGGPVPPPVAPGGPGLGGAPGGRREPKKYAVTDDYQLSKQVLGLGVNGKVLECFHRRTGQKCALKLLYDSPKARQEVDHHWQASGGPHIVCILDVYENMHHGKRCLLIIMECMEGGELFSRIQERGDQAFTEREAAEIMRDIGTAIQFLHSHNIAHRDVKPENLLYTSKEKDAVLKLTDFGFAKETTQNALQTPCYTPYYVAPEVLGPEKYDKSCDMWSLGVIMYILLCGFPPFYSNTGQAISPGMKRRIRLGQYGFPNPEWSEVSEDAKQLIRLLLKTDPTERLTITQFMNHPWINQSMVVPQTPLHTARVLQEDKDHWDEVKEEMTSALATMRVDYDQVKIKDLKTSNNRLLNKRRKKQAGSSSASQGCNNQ
In short: (§2)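 Kinases of human origin, except CK1δ, which is rat. Run in 50 mM Tris/HCl pH 7.5, 0.1 mM EGTA, 0.1% 2-mercaptoethanol and 10 mM Mg acetate, with [γ-33P]ATP at 20 µM, 30 min at 21 °C. Acid-stopped and captured on P81 filters. Compound tested at 10 µM; residual % of uninhibited control, duplicate determinations.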

[4] = Inhibition of CK2 assessed as residual enzyme activity at 10 uM relative to untreated control
In short: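 Radiometric filter-binding assay at 21 °C for 30 min. Mix: 50 mM Tris/HCl pH 7.5, 0.1 mM EGTA, 0.1% 2-mercaptoethanol, 10 mM Mg acetate and [γ-33P]ATP (800 cpm/pmol) at 5 µM. Stopped with orthophosphoric acid and spotted on P81. Compound at 10 µM; activity given as % remaining versus no-inhibitor control, duplicates. Kinases human full-length unless noted.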

[5] = target: Cyclin-dependent kinase 2/cyclin A (Homo sapiens) (UniProt P24941+P20248+P78396); experiment: Inhibition of CDK2/Cyclin A assessed as residual enzyme activity at 10 uM relative to untreated control; type: protein-complex assay; in short: as §2
[6] = target: Aurora kinase B (Homo sapiens) (UniProt Q96GD4); experiment: Inhibition of AURORA B assessed as residual enzyme activity at 10 uM relative to untreated control; in short: as §2
Aurora kinase B (Homo sapiens), sequence (Q96GD4 whole entry): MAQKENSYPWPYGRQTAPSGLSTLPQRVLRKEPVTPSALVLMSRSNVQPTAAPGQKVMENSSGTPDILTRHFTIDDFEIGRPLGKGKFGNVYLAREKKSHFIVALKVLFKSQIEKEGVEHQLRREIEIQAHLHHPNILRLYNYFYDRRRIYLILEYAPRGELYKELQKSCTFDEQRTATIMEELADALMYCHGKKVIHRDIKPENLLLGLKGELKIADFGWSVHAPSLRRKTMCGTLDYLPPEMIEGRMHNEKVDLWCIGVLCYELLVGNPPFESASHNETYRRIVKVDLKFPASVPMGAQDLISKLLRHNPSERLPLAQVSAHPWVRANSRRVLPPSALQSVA

[7] = target: T2, Serine/threonine-protein kinase Sgk1 (Homo sapiens) (UniProt O00141); experiment: Inhibition of SGK1 assessed as residual enzyme activity at 10 uM relative to untreated control
T2 sequence (whole entry): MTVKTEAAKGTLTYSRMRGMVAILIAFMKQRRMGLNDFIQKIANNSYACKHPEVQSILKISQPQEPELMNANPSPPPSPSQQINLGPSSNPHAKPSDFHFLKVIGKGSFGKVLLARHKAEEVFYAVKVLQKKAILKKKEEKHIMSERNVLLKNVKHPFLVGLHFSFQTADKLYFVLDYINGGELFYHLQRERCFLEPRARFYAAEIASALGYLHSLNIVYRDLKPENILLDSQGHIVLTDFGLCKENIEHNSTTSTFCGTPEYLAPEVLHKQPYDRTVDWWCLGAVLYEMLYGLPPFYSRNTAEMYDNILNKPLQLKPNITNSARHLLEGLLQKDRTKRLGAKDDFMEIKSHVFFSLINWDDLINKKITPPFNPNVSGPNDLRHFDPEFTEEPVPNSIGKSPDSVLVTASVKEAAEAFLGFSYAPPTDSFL
In short: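 Buffer Tris/HCl pH 7.5, EGTA and 2-mercaptoethanol. 30 min at 21 °C, compound at 10 µM. P81 filter read-out. Residual activity versus control, duplicates.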

[8] = target: Ribosomal protein S6 kinase alpha-5 (Homo sapiens) (UniProt O75582); experiment: Inhibition of MSK1 assessed as residual enzyme activity at 10 uM relative to untreated control
Ribosomal protein S6 kinase alpha-5 (Homo sapiens), sequence (O75582 whole entry, looked up): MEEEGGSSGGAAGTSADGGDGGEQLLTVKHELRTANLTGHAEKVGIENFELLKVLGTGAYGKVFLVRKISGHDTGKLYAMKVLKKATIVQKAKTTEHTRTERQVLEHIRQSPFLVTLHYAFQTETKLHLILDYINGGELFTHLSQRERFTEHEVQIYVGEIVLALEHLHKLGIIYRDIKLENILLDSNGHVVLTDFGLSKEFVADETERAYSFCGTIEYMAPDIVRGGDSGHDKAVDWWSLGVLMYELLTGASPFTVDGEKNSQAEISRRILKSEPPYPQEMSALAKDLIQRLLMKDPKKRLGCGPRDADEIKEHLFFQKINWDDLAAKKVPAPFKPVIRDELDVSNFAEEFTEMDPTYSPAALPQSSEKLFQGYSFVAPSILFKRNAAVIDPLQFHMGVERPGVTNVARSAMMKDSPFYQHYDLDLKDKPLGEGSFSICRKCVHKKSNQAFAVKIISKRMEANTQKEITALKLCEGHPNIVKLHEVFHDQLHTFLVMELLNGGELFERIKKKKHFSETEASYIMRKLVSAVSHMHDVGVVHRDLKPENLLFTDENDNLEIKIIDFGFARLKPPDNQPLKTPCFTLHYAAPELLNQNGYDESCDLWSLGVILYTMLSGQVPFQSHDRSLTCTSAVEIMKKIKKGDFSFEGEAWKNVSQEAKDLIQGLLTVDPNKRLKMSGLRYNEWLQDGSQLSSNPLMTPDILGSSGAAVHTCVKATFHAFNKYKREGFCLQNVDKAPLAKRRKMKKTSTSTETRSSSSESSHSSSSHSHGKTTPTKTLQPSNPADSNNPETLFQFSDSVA

[9] = target: Calcium/calmodulin-dependent protein kinase type 1 (Homo sapiens) (UniProt Q14012); experiment: Inhibition of CaMK1 assessed as residual enzyme activity at 10 uM relative to untreated control
Calcium/calmodulin-dependent protein kinase type 1 (Homo sapiens), sequence (Q14012 whole entry, looked up): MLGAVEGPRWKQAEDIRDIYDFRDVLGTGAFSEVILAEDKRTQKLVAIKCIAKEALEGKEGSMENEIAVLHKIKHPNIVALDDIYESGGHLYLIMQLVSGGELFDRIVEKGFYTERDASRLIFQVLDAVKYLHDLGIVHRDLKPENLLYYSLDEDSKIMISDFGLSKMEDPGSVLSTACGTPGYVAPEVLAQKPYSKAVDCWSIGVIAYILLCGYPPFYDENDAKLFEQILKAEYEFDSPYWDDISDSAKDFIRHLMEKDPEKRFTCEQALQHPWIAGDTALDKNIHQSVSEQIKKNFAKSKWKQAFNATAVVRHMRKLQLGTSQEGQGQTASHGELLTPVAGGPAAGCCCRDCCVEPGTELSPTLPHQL

[10] = target: RAC-beta serine/threonine-protein kinase (Homo sapiens) (UniProt P31751); experiment: Inhibition of PKBbeta assessed as residual enzyme activity at 10 uM relative to untreated control; in short: as §1
RAC-beta serine/threonine-protein kinase (Homo sapiens), sequence (P31751 whole entry): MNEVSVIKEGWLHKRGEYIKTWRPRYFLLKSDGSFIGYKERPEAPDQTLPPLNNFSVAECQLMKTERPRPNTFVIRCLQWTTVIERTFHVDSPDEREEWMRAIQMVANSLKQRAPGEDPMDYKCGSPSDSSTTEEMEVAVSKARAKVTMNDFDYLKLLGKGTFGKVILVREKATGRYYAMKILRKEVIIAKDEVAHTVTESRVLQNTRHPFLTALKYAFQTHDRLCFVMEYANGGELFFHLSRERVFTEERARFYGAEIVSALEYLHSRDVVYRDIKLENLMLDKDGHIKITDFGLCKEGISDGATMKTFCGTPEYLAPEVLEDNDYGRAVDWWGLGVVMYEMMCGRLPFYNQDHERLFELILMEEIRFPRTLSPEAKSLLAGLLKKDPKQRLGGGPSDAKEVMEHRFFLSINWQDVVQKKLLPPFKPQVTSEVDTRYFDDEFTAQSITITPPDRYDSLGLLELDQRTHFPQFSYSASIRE

[11] = target: Serine/threonine-protein kinase pim-1 (Homo sapiens) (UniProt P11309); experiment: Inhibition of Pim-1 assessed as residual enzyme activity at 10 uM relative to untreated control
Serine/threonine-protein kinase pim-1 (Homo sapiens), sequence (P11309 whole entry, looked up): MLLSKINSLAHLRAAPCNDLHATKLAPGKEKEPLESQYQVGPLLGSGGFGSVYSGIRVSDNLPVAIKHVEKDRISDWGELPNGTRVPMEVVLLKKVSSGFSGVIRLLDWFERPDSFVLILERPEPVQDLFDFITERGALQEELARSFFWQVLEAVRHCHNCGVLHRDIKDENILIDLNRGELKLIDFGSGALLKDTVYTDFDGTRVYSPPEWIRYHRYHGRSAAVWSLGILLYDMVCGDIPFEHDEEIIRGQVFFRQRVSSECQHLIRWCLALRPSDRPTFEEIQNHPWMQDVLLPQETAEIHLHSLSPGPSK

[12] = test system: MKK1 (Oryctolagus cuniculus); experiment: Inhibition of MKK1 assessed as residual enzyme activity at 10 uM relative to untreated control

Row | SMILES | Activity [1] [%] | Activity [2] [%] | Activity [3] [%] | Activity [4] [%] | Activity [5] [%] | Activity [6] [%] | Activity [7] [%] | Activity [8] [%] | Activity [9] [%] | Activity [10] [%] | Activity [11] [%] | Activity [12] [%]
1 | O=Cc1c[nH]c2c1ccc1c3ccccc3[nH]c12 | 22 | 84 | 69 | 62 | 74 | 68 | 64 | 71 | 71 | 98 |  | 
2 | O=Cc1c[nH]c2ccc3c4ccccc4[nH]c3c12 | 101 | 95 | 90 | 98 | 109 | 92 | 105 | 84 | 36 | 107 | 79 | 104
3 | c1ccc2c(c1)[nH]c1c2ccc2cc[nH]c21 | 58 | 111 | 89 | 91 | 97 | 67 | 82 | 90 | 29 | 107 | 20 | 87
4 | c1ccc2c(c1)[nH]c1c3cc[nH]c3ccc21 | 76 | 103 | 88 | 96 | 95 | 67 | 102 | 94 | 80 | 107 | 53 | 75
